Laboratory results as given in PubChem BioAssay AID488804 (Broad Institute, 2010).
Active and inactive are the calls of the source.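 How the source made its calls: active means luminescence cut by over half relative to the proteasome inhibitor control, with potency below ten times the top valid dose; inactive means no activity, or signal change in the wrong direction.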

Biological target: 26S proteasome chymotrypsin-like activity (human)
Test: inhibitors of cellular proteasome chymotrypsin-like activity, dose response, counter-screen, cell-based, U2OS, luminescence, dry powder, set 2 (AID 488804)
Conditions: U2OS cells, Proteasome-Glo chymotrypsin luminescence
Outline: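 Compound dosing: Eight-point threefold dilution series, 16.5 mM top stock; material: human U2OS osteosarcoma cells, proteasome chymotrypsin-like activity; incubation: cells 24 h/37 °C, compounds 4 h, reagent 2 h RT; replicates: duplicates; measured by: Proteasome-Glo chymotrypsin luminescence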

AC50 [µM]	SMILES
2.63	Cc1cccc(NC(=O)c2cc(-c3ccccc3)on2)n1
6.99	O=C(Nc1cn2ccccc2n1)c1cc(-c2ccccc2)on1
38	O=C(Nc1ncc(-c2ccccc2)o1)c1cc(-c2ccccc2)on1
38	CCCCNC(=O)c1cc(-c2ccccc2)on1
23.5	O=C(Nc1ncc2ccccc2n1)c1cc(-c2ccccc2)on1

Same assay, conditions: U2OS cells, Proteasome-Glo chymotrypsin luminescence; at 38 µM (top of the series)

SMILES	activity change, negative = inhibition
c1ccc(CNc2nc(-c3ccccn3)nnc2-c2ccccc2)cc1	inactive
c1ccc(-c2nnc(-c3ccccn3)nc2NCC2CC2)cc1	inactive
c1ccc(-c2nnc(-c3ccccn3)nc2NCCCN2CCOCC2)cc1	inactive
c1ccc(-c2cnc(Nc3nc(-c4ccccn4)nnc3-c3ccccc3)s2)cc1	inactive
C=CCNc1nc(-c2ccccn2)nnc1-c1ccccc1	inactive
Cc1cccc(CNc2nc(-c3ccccn3)nnc2-c2ccccc2)c1	inactive
c1ccc(-c2nnc(Nc3nc(-c4ccccn4)nnc3-c3ccccc3)s2)cc1	inactive
c1ccc(-c2nnc(-c3ccccn3)nc2N2CCC(N3CCOCC3)CC2)cc1	inactive
Cc1ccc(Nc2nc(-c3ccccn3)nnc2-c2ccccc2)cn1	inactive
c1ccc(-c2nnc(-c3ccccn3)nc2N2CCN(c3ccncc3)CC2)cc1	inactive
CN(C)c1nc(-c2ccccn2)nnc1-c1ccccc1	inactive
c1ccc(-c2nnc(-c3ccccn3)nc2Nc2nc3ccccc3s2)cc1	inactive
CC(C)(C)CCNc1nc(-c2ccccn2)nnc1-c1ccccc1	inactive
O=C(Nc1nc(-c2ccccc2)cs1)c1cc(-c2ccccc2)on1	inactive
Cn1c(-c2ccccc2)cnc1Nc1nc(-c2ccccn2)nnc1-c1ccccc1	inactive
O=C(Nc1nnc(-c2ccccc2)s1)c1cc(-c2ccccc2)on1	inactive
Cc1cccc(Nc2nc(-c3ccccn3)nnc2-c2ccccc2)n1	inactive
O=C(Nc1ccc2ccccc2n1)c1cc(-c2ccccc2)on1	inactive
c1ccc(-c2nnc(-c3ccccn3)nc2Nc2cnc3ccccc3n2)cc1	inactive
Cc1ccc(CNc2nc(-c3ccccn3)nnc2-c2ccccc2)cc1	inactive
O=C(Nc1cnc2ccccc2c1)c1cc(-c2ccccc2)on1	inactive
c1ccc(-c2nnc(-c3ccccn3)nc2NCC2CCCCC2)cc1	inactive
Cc1ccccc1CNc1nc(-c2ccccn2)nnc1-c1ccccc1	inactive
c1ccc(-c2csc(Nc3nc(-c4ccccn4)nnc3-c3ccccc3)n2)cc1	inactive
OCCCNc1nc(-c2ccccn2)nnc1-c1ccccc1	inactive
c1ccc(-c2nnc(-c3ccccn3)nc2NCCN2CCOCC2)cc1	inactive
OCC1CCN(c2nc(-c3ccccn3)nnc2-c2ccccc2)CC1	inactive

Now from value to compound:

activity change, negative = inhibition	SMILES
inactive	O=C(NCC1CC1)c1cc(-c2ccccc2)on1
inactive	Cc1ccccc1CNC(=O)c1cc(-c2ccccc2)on1
inactive	O=C(NCCCn1ccnc1)c1cc(-c2ccccc2)on1
inactive	O=C(NC1CCc2ccccc2C1)c1cc(-c2ccccc2)on1 (centres undefined)
inactive	CC(C)(C)CCNC(=O)c1cc(-c2ccccc2)on1
inactive	O=C(NCCN1CCOCC1)c1cc(-c2ccccc2)on1
inactive	O=C(NCCCCO)c1cc(-c2ccccc2)on1
inactive	O=C(NCCCN1CCOCC1)c1cc(-c2ccccc2)on1
inactive	Cc1ccc(NC(=O)c2cc(-c3ccccc3)on2)cn1
inactive	O=C(c1cc(-c2ccccc2)on1)N1CCC(N2CCCC2)CC1
inactive	Cc1cccc(CNC(=O)c2cc(-c3ccccc3)on2)c1
inactive	Cn1c(NC(=O)c2cc(-c3ccccc3)on2)nc2ccccc21
inactive	O=C(NCC1CCCCC1)c1cc(-c2ccccc2)on1
inactive	CN1CCN(C(=O)c2cc(-c3ccccc3)on2)CC1
inactive	O=C(NCCN1CCCCC1)c1cc(-c2ccccc2)on1
inactive	O=C(c1cc(-c2ccccc2)on1)N1CCc2cccnc21
inactive	CN(C)CCNC(=O)c1cc(-c2ccccc2)on1
inactive	O=C(c1cc(-c2ccccc2)on1)N1CCC(CO)CC1
inactive	O=C(c1cc(-c2ccccc2)on1)N1CCN(c2ccncc2)CC1
inactive	O=C(Nc1nc2ccccc2s1)c1cc(-c2ccccc2)on1
inactive	O=C(NCc1ccccc1)c1cc(-c2ccccc2)on1
inactive	CN1CCN(c2nc(-c3ccccn3)nnc2-c2ccccc2)CC1
inactive	Cn1c(-c2ccccc2)cnc1NC(=O)c1cc(-c2ccccc2)on1
inactive	O=C(c1cc(-c2ccccc2)on1)N1CCC(N2CCOCC2)CC1
inactive	O=C(NC1Cc2ccccc2C1)c1cc(-c2ccccc2)on1
inactive	Cc1ccc(CNC(=O)c2cc(-c3ccccc3)on2)cc1
inactive	O=C(NCCCO)c1cc(-c2ccccc2)on1
